According to ChEMBL document CHEMBL3045046, “Synthesis, herbicidal activities, and 3D-QSAR of 2-cyanoacrylates containing aromatic methylamine moieties” (J Agric Food Chem, 2008):

Assays:
Assay type in all cases: functional
[1] = test system: Amaranthus retroflexus; assay: Herbicidal activity against Amaranthus retroflexus assessed as inhibition of herb growth at 1.5 kg/ha during preemergence treatment protocol; details: pre-emergence, read-out: GI
[2] = test system: Digitaria sanguinalis; assay: Herbicidal activity against hairy Digitaria sanguinalis (hairy crabgrass) assessed as inhibition of herb growth at 1.5 kg/ha during postemergence treatment protocol; details: post-emergence, read-out: GI
[3] = test system: Medicago sativa; assay: Herbicidal activity against Medicago sativa (alfalfa) assessed as inhibition of herb growth at 1.5 kg/ha during postemergence treatment protocol; details: post-emergence, read-out: GI
[4] = test system: Amaranthus retroflexus; assay: Herbicidal activity against Amaranthus retroflexus assessed as inhibition of herb growth at 1.5 kg/ha during postemergence treatment protocol; details: post-emergence, read-out: GI
[5] = test system: Brassica napus; assay: Herbicidal activity against Brassica napus (oilseed rape) assessed as inhibition of herb growth at 1.5 kg/ha during postemergence treatment protocol; details: post-emergence, read-out: GI
[6] = test system: Spinacia oleracea; assay: Inhibition of photosynthetic electron transport in Spinacia oleracea (spinach)isolated chloroplasts assessed as inhibition of Hill reaction
How it was run: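 Chloroplasts from fresh spinach leaves, homogenised in ice-cold pH 7.8 buffer (0.4 M sucrose, 10 mM NaCl, 50 mM Tris-HCl), spun 3 min 120g then 5 min 1000g at 4 °C. Reaction buffer 350 mM NaCl, 10 mM Tris-HCl pH 7.8 with DCPIP; 2 min light (360 µmol m^-2 s^-1), DCPIP reduction at 620 nm. Compounds 0.01 mg/L–0.3 mg/mL in […]/water, ≥triplicate; IC50 by log-linear regression.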

[7] = test system: Digitaria sanguinalis; assay: Herbicidal activity against hairy Digitaria sanguinalis (hairy crabgrass) assessed as inhibition of herb growth at 1.5 kg/ha during preemergence treatment protocol; details: pre-emergence, read-out: GI
[8] = test system: Medicago sativa; assay: Herbicidal activity against Medicago sativa (alfalfa) assessed as inhibition of herb growth at 1.5 kg/ha during preemergence treatment protocol; details: pre-emergence, read-out: GI
[9] = test system: Brassica napus; assay: Herbicidal activity against Brassica napus (oilseed rape) assessed as inhibition of herb growth at 1.5 kg/ha during preemergence treatment protocol; details: pre-emergence, read-out: GI
[10] = Spinacia oleracea, read-out: pIC50 (converted)

Compound	inhibition of growth at 1500 g/ha [1]	inhibition of growth at 1500 g/ha [2]	inhibition of growth at 1500 g/ha [3]	inhibition of growth at 1500 g/ha [4]	inhibition of growth at 1500 g/ha [5]	IC50 [6]	IC50 [6, 10]	inhibition of growth at 1500 g/ha [7]	inhibition of growth at 1500 g/ha [8]	inhibition of growth at 1500 g/ha [9]
CCOCCOC(=O)/C(C#N)=C(\NCc1cnc(OCC)nc1)SC	15.9%	8.7%	40.8%	26.4%	16.1%	1.45 ppm	1070 nM	12.5%	31.1%	0%
CCOCCOC(=O)/C(C#N)=C(\NCC1CCOC1)C(C)C (stereo not given)	12.6%	57.6%	41.3%	37.8%	88.2%	41.4 ppm	41700 nM	0%	2.3%	0%
CCOCCOC(=O)/C(C#N)=C(\NCc1cnc(Br)s1)SC	29.7%	36%	26.8%	88%	100%	0.102 ppm	102 nM	8.9%	8.2%	28.7%
CCCOc1ncc(CN/C(=C(/C#N)C(=O)OCCOCC)C(C)C)s1	27%	52.8%	48.7%	100%	100%	0.08 ppm	79.4 nM	6.9%	0%	9.8%
CCOCCOC(=O)/C(C#N)=C(\NCc1ccc(Br)nc1)SC	91.9%	60%	59.9%	100%	100%	0.084 ppm	83.2 nM	0%	12%	23.9%
CCOCCOC(=O)/C(C#N)=C(\NCc1cnc(OCC(F)(F)F)s1)SC	43.2%	47.2%	60.9%	98.7%	100%	0.055 ppm	55 nM	8.9%	1.7%	65.4%
CCOCCOC(=O)/C(C#N)=C(\NCc1ccc(OCC)nn1)SC	56.8%	0.8%	24.2%	32.9%	64.6%	12.29 ppm	9120 nM	0%	0%	0%
CCOCCOC(=O)/C(C#N)=C(\NCc1cnc(Cl)s1)C(C)C	67.6%	45.6%	37.1%	100%	100%	0.161 ppm	162 nM	28.7%	15.7%	70.3%
CCCOc1ncc(CN/C(SC)=C(/C#N)C(=O)OCCOCC)s1	27%	49.6%	57.3%	100%	100%	0.05 ppm	50.1 nM	0%	17.6%	0%
CCOCCOC(=O)/C(C#N)=C(/CC)NCc1ccc(Br)nc1	21.6%	95.2%	77.8%	100%	100%	0.335 ppm	339 nM	18.8%	28.8%	71.9%
CCOCCOC(=O)/C(C#N)=C(\NCc1cnc(OC(C)C)s1)C(C)C	100%	60.8%	43.4%	100%	100%	0.076 ppm	75.9 nM	6.9%	1.7%	51.4%
